Activity calls are given as the source filed them. No cut-off for these calls is given here.
Experiments:
[1] = tested on: Fasciola hepatica; assay: Antiparasitic activity against Fasciola hepatica infected in rat assessed as reduction in worm burden at 50 mg/kg, po administered as single dose measured after 6 days post treatment; format: functional; design: scale not given: the % may be the effect or the level left
Outline: (§1)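 Rats harbouring adult F. hepatica, treated at 8–13 weeks post-infection with a single oral dose given as a suspension in 7% (v/v) Tween 80 and 3% (v/v) EtOH. Killed at day 6 post-treatment. Adult flukes recovered from bile ducts and livers. Worm burden reduction taken from mean total worm burdens of treated versus untreated control rats. Cures = rats cured/rats treated. Significance by Kruskal-Wallis test.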

[2] = tested on: Fasciola hepatica; assay: Antiparasitic activity against Fasciola hepatica infected in rat assessed as cure rate at 100 mg/kg, po administered as single dose measured after 6 days post treatment; format: functional, organism-based; design: dose 100 mg/kg; outline: as §1
[3] = tested on: Fasciola hepatica; assay: Antiparasitic activity against Fasciola hepatica infected in rat assessed as reduction in worm burden at 25 mg/kg, po administered as single dose measured after 6 days post treatment; format: functional; design: scale not given: the % may be the effect or the level left; outline: as §1
[4] = tested on: Fasciola hepatica; assay: Antiparasitic activity against Fasciola hepatica infected in rat assessed as reduction in worm burden at 100 mg/kg, po administered as single dose measured after 6 days post treatment; format: functional; design: scale not given: the % may be the effect or the level left; outline: as §1
[5] = tested on: Fasciola hepatica; assay: Antiparasitic activity against Fasciola hepatica infected in rat assessed as cure rate at 50 mg/kg, po administered as single dose measured after 6 days post treatment; format: functional, organism-based; design: dose 50 mg/kg; outline: as §1
[6] = tested on: Fasciola hepatica; assay: Antiparasitic activity against Fasciola hepatica infected in rat assessed as cure rate at 25 mg/kg, po administered as single dose measured after 6 days post treatment; format: functional, organism-based; design: dose 25 mg/kg; outline: as §1

Row | Compound | Activity [1] | Activity [2] | Activity [3] | Activity [4] | Activity [5] | Activity [6]
1 | O=C(O)C[C@H]1CC[C@]2(CC1)COC1(OO2)C2CC3CC(C2)CC1C3 (some centres undefined) | 100% | Active | 88% | 100% | Active | –
2 | O=C(O)CC1CCC2(CC1)OOC1(OO2)C2CC3CC(C2)CC1C3 (centres undefined) | 100% | Active | 71% | 100% | Active | inactive
3 | O=C(O)C1CCC2(CC1)OOC1(OO2)C2CC3CC(C2)CC1C3 (centres undefined) | 48% | Active | – | 100% | – | –
4 | O=C(O)C1CCC2(CC1)OOC1(CCCCC1)OO2 | 61% | Active | – | 100% | – | –
5 | O=C(O)[C@H]1CC[C@]2(CC1)COC1(OO2)C2CC3CC(C2)CC1C3 (some centres undefined) | – | – | – | 61% | – | –
6 | O=C(O)C[C@H]1CC[C@]2(CC1)OOC1(O2)C2CC3CC(C2)CC1C3 (some centres undefined) | – | Active | – | 100% | – | –
7 | O=C(O)c1ccc([C@H]2CC[C@]3(CC2)COC2(OO3)C3CC4CC(C3)CC2C4)cc1 (some centres undefined) | 100% | Active | 0% | 100% | Active | –
8 | C[C@H]1[C@H](OC(=O)CCC(=O)O)O[C@@H]2O[C@@]3(C)CC[C@H]4[C@H](C)CC[C@@H]1[C@@]24OO3 [ARTESUNATE] | – | – | – | 30% | – | –
9 | O=C(O)c1ccc(C2CCC3(CC2)OOC2(OO3)C3CC4CC(C3)CC2C4)cc1 (centres undefined) | – | – | – | 92% | – | –
10 | O=C(O)[C@H]1CC[C@]2(CC1)COC1(CCCCC1)OO2 | 71% | Active | – | 100% | inactive | –
11 | O=C(O)[C@H]1CC[C@@]2(CC1)OOC1(CCCCC1)O2 | – | inactive | – | 26% | – | –
12 | O=C(O)CC1CCC2(CC1)OCC1(OO2)C2CC3CC(C2)CC1C3 (centres undefined) | – | inactive | – | 0% | – | –
13 | O=C(O)c1ccc(C2CCC3(CC2)OOC2(O3)C3CC4CC(C3)CC2C4)cc1 (centres undefined) | 19% | Active | – | 100% | inactive | –
14 | O=C(O)CC1CCC2(CC1)OOC1(CCCCC1)OO2 | – | inactive | – | 29% | – | –
15 | O=C(O)C[C@H]1CC[C@]2(CC1)COC1(CCCCC1)OO2 | – | – | – | 95% | – | –
16 | O=C(O)[C@H]1CC[C@]2(CC1)OO[C@]1(O2)C2CC3CC(C2)CC1C3 | – | inactive | – | 52% | – | –
